Activity calls are given as the source filed them. The calls are words filed in the database; no cut-off is given here.
Assays:
ZR-75-1 [1] = assay: Induction of apoptosis in human ZR-75-1 cells assessed as viable cells at 5 umol/L incubated for 3 days by Annexin V/PI staining based flow cytometry (reference value: 95 %); assay type: functional; details: ZR-75-1, 72 h, dose 5 µmol/L, time 3 day, read-out: Activity
ZR-75-1 [2] = assay: Downregulation of histone H3 expression in human ZR-75-1 cells at 5 umol/L incubated upto 72 hrs by Western blot analysis; assay type: functional, cell-based; details: dose 5.0 µmol/L
In short: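 Cells were treated with 5 µmol/L for 0, 24, 48 and 72 h. Lysates were immunoblotted for AURK-B, phospho-Ser10 histone H3 and total histone H3, with β-actin reprobe as the loading control. Detection by enhanced chemiluminescence.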

MCF7 [3] = assay: Induction of polyploidy in human MCF7 cells assessed as cells with 8N chromosome contents at 5 uM incubated for 48 hrs by PI staining based flow cytometry (reference value: 0); assay type: functional
ZR-75-1 [4] = assay: Induction of polyploidy in human ZR-75-1 cells assessed as cells with 2N chromosome contents at 5 uM incubated for 72 hrs by PI staining based flow cytometry (reference value: 48); assay type: functional
ZR-75-1 [5] = assay: Induction of polyploidy in human ZR-75-1 cells assessed as cells with 16N chromosome contents at 5 uM incubated for 72 hrs by PI staining based flow cytometry (reference value: 0); assay type: functional
T47D [6] = assay: Induction of polyploidy in human T47D cells assessed as cells with 16N chromosome contents at 5 uM incubated for 72 hrs by PI staining based flow cytometry (reference value: 0); assay type: functional
T47D [7] = assay: Induction of polyploidy in human T47D cells at 10 umol/L incubated for 72 hrs by microscopic analysis relative to control; assay type: functional; details: dose 10 µmol/L, at 10 µM
In short: (§1)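 Cells stained with Hema-3 and photographed under a light microscope with CCD camera. Polyploid cells scored as percent of the population.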

T47D [8] = assay: Induction of polyploidy in human T47D cells assessed as cells with 4N chromosome contents at 5 uM incubated for 48 hrs by PI staining based flow cytometry (reference value: 35); assay type: functional
T47D [9] = assay: (§2) Induction of cell cycle arrest at telophase in human T47D cells at 5 umol/L preincubated for 24 hrs followed by extensive compound washout and subsequent culturing in compound-free media measured upto 120 mins by immunofluorescence staining based analysis; assay type: functional; details: dose 5.0 µmol/L
In short: (§3)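 T-47D cells were treated at 37°C with 5 µmol/L for 24 h, washed extensively, then cultured in DMEM with 10% FBS for 30, 60 and 120 min. α- and γ-tubulin were detected by immunofluorescence with DAPI, imaged at 400×. The control was a 24 h preincubation with 5 µmol/L RO-3306. One of 2 experiments.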

T47D [10] = assay: as §2, with “metaphase” for “telophase”, “cells assessed as disorganization of multipolar mitotic spindles” for “cells”; assay type: functional; details: dose 5.0 µmol/L; in short: as §3
[11] = Effect on doxorubicin resistance in human T47D cells with compound-induced polyploidy assessed as change in doxorubicin-induced cytotoxicity by measuring increase in doxorubicin IC50 at 5 umol/L preincubated for 72 hrs followed by compound washout and subsequent doxorubicin treatment for 72 hrs by MTS assay; assay type: functional, cell-based
T47D [12] = assay: Induction of polyploidy in human T47D cells at 5 uM incubated for 72 hrs by microscopic analysis; assay type: functional, cell-based; in short: as §1
T47D [13] = assay: Disruption of microtubule dynamics in human T47D cells assessed as lack of chromosomal segregation at 5 umol/L incubated for 24 hrs by immunofluorescence staining based analysis; assay type: functional, cell-based; details: dose 5.0 µmol/L
In short: (§4)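 T-47D cells (1 × 10^6/dish) in RPMI-1640 with 5% FBS were treated with or without 5 µmol/L for 24, 48 and 72 h. Cells were fixed in cold acetone and stained with mouse anti-α-tubulin or anti-γ-tubulin, then an FITC anti-mouse IgG secondary, plus DAPI. Fluorescence microscopy, 200× magnification.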

MCF7 [14] = assay: Induction of polyploidy in human MCF7 cells at 5 to 10 umol/L incubated for 72 hrs by microscopic analysis relative to control; assay type: functional; details: dose 5-10 µmol/L, at 5 to 10 µM; in short: as §1
ZR-75-1 [15] = assay: Induction of apoptosis in human ZR-75-1 cells assessed as rate of apoptotic cell death at 5 umol/L by annexin V/PI staining based flow cytometry relative to control; assay type: functional; details: dose 5 µmol/L; at 5 µM
MCF7 [16] = assay: Induction of polyploidy in human MCF7 cells at 5 uM incubated for 72 hrs by microscopic analysis; assay type: functional, cell-based; in short: as §1
ZR-75-1 [17] = assay: Induction of apoptosis in human ZR-75-1 cells assessed as necrotic cells at 5 umol/L incubated for 3 days by Annexin V/PI staining based flow cytometry (reference value: 0.7 %); assay type: functional; details: dose 5 µmol/L; time 3 day; at 5 µM
ZR-75-1 [18] = assay: Induction of polyploidy in human ZR-75-1 cells assessed as cells with 4N chromosome contents at 5 uM incubated for 48 hrs by PI staining based flow cytometry (reference value: 35); assay type: functional
T47D [19] = assay: Disruption of microtubule dynamics in human T47D cells assessed as formation of multipolar spindles at 5 umol/L incubated upto 72 hrs by immunofluorescence staining based analysis; assay type: functional, cell-based; details: dose 5.0 µmol/L; in short: as §4
MCF7 [20] = assay: Induction of apoptosis in human MCF7 cells assessed as late cells at 5 umol/L incubated for 3 days by Annexin V/PI staining based flow cytometry (reference value: 1.4 %); assay type: functional; details: dose 5 µmol/L; time 3 day; at 5 µM
ZR-75-1 [21] = assay: Induction of polyploidy in human ZR-75-1 cells assessed as cells with 16N chromosome contents at 5 uM incubated for 24 hrs by PI staining based flow cytometry (reference value: 0); assay type: functional
MCF7 [22] = assay: Induction of polyploidy in human MCF7 cells assessed as cells with 8N chromosome contents at 5 uM incubated for 72 hrs by PI staining based flow cytometry (reference value: 0); assay type: functional
T47D [23] = assay: Induction of apoptosis in human T47D cells assessed as rate of apoptotic cell death at 5 umol/L by annexin V/PI staining based flow cytometry relative to control; assay type: functional; details: dose 5 µmol/L; at 5 µM
MCF7 [24] = assay: Cytotoxicity against human MCF7 cells at 1 to 2.5 umol/L incubated for 72 hrs by MTS assay; assay type: functional, cell-based; details: dose 1-2.5 µmol/L
ZR-75-1 [25] = assay: Induction of polyploidy in human ZR-75-1 cells with RON-/- by microscopic analysis; assay type: functional, cell-based
In short: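 Cells (2 106 per 60-mm dish) transiently transfected for 48 hours with 1 nmol/L scrambled or RON-specific siRNA, with knockdown confirmed by anti-RON Western blot. […] Polyploidy monitored and photographed by microscopy, with untransfected and scrambled-siRNA cells as comparators.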

MCF7 [26] = assay: Induction of apoptosis in human MCF7 cells assessed as necrotic cells at 5 umol/L incubated for 3 days by Annexin V/PI staining based flow cytometry (reference value: 0.4 %); assay type: functional; details: dose 5 µmol/L; time 3 day; at 5 µM
T-47D (Homo sapiens) = assay: Disruption of microtubule dynamics in human T-47D cells at 5 umol/L incubated upto 72 hrs by immunofluorescence staining based analysis; details: dose 5.0 µmol/L
ZR-75-1 [27] = assay: Induction of polyploidy in human ZR-75-1 cells at 10 umol/L incubated for 72 hrs by microscopic analysis relative to control; assay type: functional; details: dose 10 µmol/L, at 10 µM; in short: as §1
ZR-75-1 [28] = assay: Induction of polyploidy in human ZR-75-1 cells assessed as cells with 16N chromosome contents at 5 uM incubated for 48 hrs by PI staining based flow cytometry (reference value: 0); assay type: functional
T47D [29] = assay: Induction of polyploidy in human T47D cells assessed as cells with 4N chromosome contents at 5 uM incubated for 24 hrs by PI staining based flow cytometry (reference value: 35); assay type: functional
MCF7 [30] = assay: Induction of polyploidy in human MCF7 cells assessed as cells with 16N chromosome contents at 5 uM incubated for 24 hrs by PI staining based flow cytometry (reference value: 0); assay type: functional

CCOc1ccn(-c2ccc(F)cc2)c(=O)c1C(=O)Nc1ccc(Oc2ccnc(N)c2Cl)c(F)c1 [BMS-777607]
viability at 5 µM (ZR-75-1 [1]): 88.5% | Activity (ZR-75-1 [2]): inactive | Activity (MCF7 [3]): 25.5 | Activity (ZR-75-1 [4]): 5 | Activity (ZR-75-1 [5]): 32 | Activity (T47D [6]): 18.5 | Activity (T47D [7]): 86% | Activity (T47D [8]): 22 | Activity (T47D [9]): Active | Activity (T47D [10]): Active | IC50 [11]: 1420 nM | Activity (T47D [12]): Active | Activity (T47D [13]): Active | Activity (MCF7 [14]): 36% | Activity (ZR-75-1 [15]): 9.7% | Activity (MCF7 [16]): Active | Activity (ZR-75-1 [17]): 1.8% | Activity (ZR-75-1 [18]): 12 | Activity (T47D [19]): Active | Activity (MCF7 [20]): 2% | Activity (ZR-75-1 [21]): 5 | Activity (MCF7 [22]): 29 | Activity (T47D [23]): 10.3% | Activity (MCF7 [24]): inactive | Activity (ZR-75-1 [25]): Active | Activity (MCF7 [26]): 0.5% | Activity (T-47D (Homo sapiens)): Active | Activity (ZR-75-1 [27]): 88% | Activity (ZR-75-1 [28]): 32 | Activity (T47D [29]): 20 | Activity (MCF7 [30]): 0
